Wnt act = activators of Wnt/beta-catenin signaling; Wnt/beta-catenin reporter cell assay, activator, plate reader; activation, % at 9.35 µM; 300,000 tested, 1.2% active; AID 743398; in the data active = activation above about 30%, passing the limit was not always enough; inconclusive = no clear call, values can overlap the other calls;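 also: 0% = neutral control wells and 100% = positive control wells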
MITF act = increases MITF-driven TRPM1 promoter luciferase signal; SK-MEL-5 TRPM1-promoter luciferase, 24 h; % of positive control, neutral wells = 0; activation, % at 12.5 µM; 300,000 tested, 0.75% active; AID 588334;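 active = mean activation of at least 80% with every replicate also reaching 80%; inconclusive = mean reaches 80% but some replicate falls short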;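 also: 0% = neutral control wells and 100% = parthenolide positive control wells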
esBAF inh = SWI/SNF esBAF complex inhibition. mouse ES cells, Bmi1-luciferase knock-in reporter, 24 h; 100% = twice the neutral-well signal. 350,000 tested, 2% active. reporter increase, % at 12.5 µM. AID 602393; in the data active = activation above about 40%; inconclusive = no clear call, values can overlap the other calls;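 also: 0% = median of the plate's neutral control wells and 100% = double that signal; a rise in the Bmi1 reporter signal indicates esBAF inhibition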
ERAP1 HTS inh = blocks human ERAP1 aminopeptidase activity | recombinant ERAP1, Leu-AMC fluorescence, 60 min | Q9NZ08 | inhibition, % at 10.7 µM | AID 652197 | 340,000 tested, 0.15% active;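 active = mean replicate inhibition of at least 30%, or all replicates individually reaching that 30% level; inactive = mean below 30% and not every replicate reaching it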;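 also: 0% = neutral control wells and 100% = L-leucinethiol positive control wells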
Cneo AK release = causes C. neoformans cell lysis; lysis activity, % at 15 µM; AID 651654; adenylate kinase release luminescence, 4 h; normalised: neutral wells 0, clomiphene wells 100; 360,000 tested, 0.2% active;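 active = mean lysis activity across replicates of at least 80%, whatever share of replicates individually reach that level; inactive = mean lysis activity below 80%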
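Signal: Adenylate kinase release luminescence | Assay system: Log-phase Cryptococcus neoformans yeast cells | Input: Cells at 5 × 10^6 per mL | Buffer or medium: Fresh YPD growth medium | Compound: Single dose | Schedule: Static 4 h at 37 °C with compound, 1 h detection | Controls: Clomiphene | Read-out: Luminescence rise reflecting yeast cell lysis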
Env fusion inh = HIV envelope-mediated fusion inhibition | 360,000 tested, 1.1% active | HeLa-JRFL Env/CEM21 cell fusion, luciferase | AID 651610 | inhibition, % at 12.3 µM;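 active = mean replicate inhibition score of at least 50 and every replicate individually at or above 50; inconclusive = only one of the two criteria met; inactive = mean below 50 and not all replicates reaching 50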;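 also: 0% = plate neutral controls and 100% = maraviroc near 300 nM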
Starred values were filed as active, the others as inactive; [ ] = remark or other dose. Hits are enriched below; roughly 3.5% of the tested compounds scored in any of these assays.

For Cc1ccc(OCc2cc(C(=O)NCC3COCCO3)no2)cc1C (stereo unspecified) the results were Wnt act 0.3, MITF act 7.0, ERAP1 HTS inh 5.5, Cneo AK release -1.1 and Env fusion inh 20.6.
For COC(=O)C[C@@H]1CC[C@@H](NC(=O)Nc2ccc(C(F)(F)F)cc2)[C@@H](CO)O1 the results were esBAF inh 6.1, ERAP1 HTS inh 3.2, Cneo AK release -8.2 and Env fusion inh 7.8[16.7 µM].
`CN1CCc2c(sc(/N=C/c3c[nH]c4ccccc34)c2C#N)C1` gave Wnt act 39.0*, Cneo AK release -4.2 and Env fusion inh -42.7.
For CCOC(=O)N1CCN(C(=O)c2ccc3nc(C)sc3c2)CC1 the results were MITF act -6.5 and Cneo AK release -0.1.
For COc1ccc2cc3cc(C(=O)NCCN4CCc5ccccc5C4)sc3nc2c1 the results were Wnt act 0.8, MITF act 6.0, ERAP1 HTS inh 1.3 and Env fusion inh -8.6.
For Cc1cc(O)c(C=Nc2ccc(Cl)cn2)c(=O)o1 the results were MITF act -11.9 and Cneo AK release 0.6.
For O=C(/C=C/c1ccco1)Nc1scc(-c2ccccc2)c1C(=O)O the results were Wnt act 42.5*, MITF act 27.5, ERAP1 HTS inh 12.0, Cneo AK release -5.0 and Env fusion inh -10.4.
COc1ccc(S(=O)(=O)Nc2ccc3c(c2)C(=O)N([C@@H](C)CO)C[C@H](C)[C@H](CN(C)Cc2ccncc2)O3)cc1 was read as esBAF inh -3.6, ERAP1 HTS inh -3.7 and Cneo AK release 63.1.
`CCOC(=O)C1CCN(C(=O)/C=C/c2ccccc2)CC1` gave Wnt act 44.9*, MITF act 18.2, ERAP1 HTS inh -5.0 and Env fusion inh -108.2.
Screening COc1cccc(CNC(=O)C[C@@H]2CC[C@@H](NC(=O)C3CCC3)[C@H](CO)O2)c1 returned esBAF inh -0.9, ERAP1 HTS inh 5.5, Cneo AK release -5.2 and Env fusion inh -2.0[16.7 µM].
CO[C@H]1CN(C)C(=O)c2cc(NS(=O)(=O)c3ccc(F)cc3)ccc2OC[C@H](C)NC[C@@H]1C was read as esBAF inh 0.5, ERAP1 HTS inh -2.7, Cneo AK release -3.3 and Env fusion inh 10.1[16.7 µM].
For CC(=O)c1c(C)[nH]c(C(=O)OCC(=O)C(C)(C)C)c1C the results were Wnt act -0.1, MITF act -6.8 and ERAP1 HTS inh 0.4.
`Cc1ccc(NC(=O)C2COc3ccccc3O2)c(C)c1` (stereo unspecified) gave Wnt act 8.4, MITF act 30.8, esBAF inh 45.0*, ERAP1 HTS inh -3.8, Cneo AK release -2.9 and Env fusion inh -25.1.
C[C@@H]1CN([C@H](C)CO)C(=O)c2c(c3ccccc3n2C)-c2ccccc2CO[C@@H]1CN(C)C(=O)c1cc(Cl)cc(Cl)c1 was read as ERAP1 HTS inh -0.5.
For CN(C)CCCNC(=O)C[C@@H]1C=C[C@@H](NS(=O)(=O)c2ccc(F)cc2)[C@H](CO)O1 the results were esBAF inh 3.9, ERAP1 HTS inh 0.5, Cneo AK release 0.3 and Env fusion inh 11.6[16.7 µM].
`CC(C)c1ccc(OCC(=O)N2CCCCCC2)c(Br)c1` gave Wnt act 43.4*, MITF act 64.1, esBAF inh 51.3*, ERAP1 HTS inh 6.7 and Env fusion inh -4.2.
C[C@H]1CN([C@@H](C)CO)C(=O)c2cc(-c3ccc(F)cc3)cnc2O[C@@H]1CN(C)CC1CCCC1 was read as esBAF inh -10.8, ERAP1 HTS inh -1.2, Cneo AK release 2.5 and Env fusion inh 6.1[16.7 µM].
COc1ccccc1C(=O)N1C[C@H]2[C@@H](c3ccccc31)[C@@H](CO)N2C(=O)Cc1ccccc1 was read as esBAF inh -15.0, ERAP1 HTS inh 0.6 and Cneo AK release 100.6*.
C[C@@H]1CCCCO[C@@H](CN(C)C(=O)Nc2ccc(F)cc2)[C@H](C)CN([C@H](C)CO)C(=O)c2cc(NC(=O)c3ccncc3)ccc2O1 was read as esBAF inh 6.1, ERAP1 HTS inh -1.0, Cneo AK release -4.0 and Env fusion inh -14.7[16.7 µM].
For CN(c1cccc(NC(=O)CSc2ccc(Cl)cc2)c1)S(C)(=O)=O the results were MITF act -0.2, esBAF inh 4.2, Cneo AK release 0.8 and Env fusion inh 61.1*.
For COc1cccc(OCc2cc(C(=O)N3CCCC3c3ccccn3)no2)c1 (stereo unspecified) the results were Wnt act 28.3, MITF act 79.9, esBAF inh 60.2*, ERAP1 HTS inh 1.4, Cneo AK release 1.4 and Env fusion inh -15.6.
CNC(=O)C[C@@H]1CC[C@H]2[C@H](COc3ccc(NC(=O)NCc4ccccc4)cc3C(=O)N2C)O1 was read as esBAF inh 2.5, Cneo AK release -3.4 and Env fusion inh -5.8[16.7 µM].
`Nc1ccc2c(c1)Cc1cc(Cl)c(Cl)cc1-2` gave Wnt act 4.3, MITF act 24.7, ERAP1 HTS inh -2.5, Cneo AK release 1.1 and Env fusion inh 59.9*.
`O=C(CCN1CCCCC1)N[C@@H]1CC[C@H](CCn2cc(-c3ccccc3)nn2)O[C@@H]1CO` gave esBAF inh -7.2, ERAP1 HTS inh -1.5, Cneo AK release 0.0 and Env fusion inh -8.3[16.7 µM].
`Cc1ccc(-c2csc(N3C(=N)SCC3=O)n2)cc1` gave Wnt act 50.5*, ERAP1 HTS inh 5.7 and Env fusion inh -53.3.
Screening CCOC(=O)/C=C/[C@H]1CC2(CCO1)SCCCS2 returned Wnt act 25.9, MITF act 71.3, esBAF inh 55.4*, ERAP1 HTS inh 3.3, Cneo AK release -9.0 and Env fusion inh 69.3*.
For CCOc1ccc2c(=O)c(Oc3ccccc3OCC)coc2c1 the results were Wnt act 0.0, MITF act 55.7, esBAF inh 64.3*, Cneo AK release -3.0 and Env fusion inh -50.5.
For Cc1ccc(S(=O)(=O)N2CCCCC2)cc1NC(=O)c1nn(C)c(=O)c2ccccc12 the results were Wnt act 1.3, MITF act -4.8, ERAP1 HTS inh -2.5 and Env fusion inh 65.9*.
`CCOC(=O)c1cnn(-c2ccccn2)c1N` gave MITF act 102.3*, esBAF inh 39.8 and Cneo AK release -6.0.
For Cc1c(Cl)cccc1N=c1c([N+](=O)[O-])nn(-c2ccccc2)n1O the results were Wnt act 5.2, MITF act -16.2, esBAF inh 15.6, ERAP1 HTS inh 1.6 and Cneo AK release 0.7.

High-throughput results as filed in PubChem.
